Assay [1] is described as follows: inhibitors of TNFa-induced NFkB p65 translocation, primary screen, imaging, HUVEC, MLSMR starter and 10KST1 sets (AID 438;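 active means inhibition above 20% together with a positive visual image hit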;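 further: compound added about 3h40 before a 20 min TNFalpha stimulation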;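 on inhibition: signal is the nuclear over cytoplasmic p65 intensity ratio per well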). The settings on record: HUVEC TNFa-induced p65 nuclear translocation; cell count: measured here: nuclei count (cytotoxicity indicator), at 2.08 µM; inhibition: at 2 µM, stronger effect = higher value, 0% TNFa-plus-vehicle, 100% no-TNFa wells.
Assay [2] in a line: inhibitors of E-selectin induction by TNFa, primary screen, imaging, HUVEC, immunofluorescence, MLSMR starter and 10KST1 sets (AID 487;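 active means visually confirmed hit in the image check and inhibition above 20%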;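 on inhibition: signal is fraction of cell area covered by stained E-selectin grains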;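 on nuclei count: 100% = median nuclei count of all wells on the same plate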). The settings on record: HUVEC TNFalpha-induced E-selectin immunofluorescence imaging, at 2 µM; inhibition: stronger effect = higher value; nuclei count: measured here: cell number, toxicity.
The nature of assay [3]: DUSP6 inhibitors restoring Erk phosphorylation by chemical complementation, primary imaging in DUSP6-transfected HeLa (AID 609;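 active means compounds giving at least 50% inhibition in the cell-based MKP-3 phosphatase rescue imaging test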;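 on inhibition: phospho-Erk level distribution per well compared with pooled transfected vehicle control wells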). The settings on record: HeLa MKP-3 transfected, phospho-Erk imaging KS statistic, at 10 µM, cells stimulated with TPA for 15 min.
Assay [4] concerns the target Dual specificity protein phosphatase 6 (Homo sapiens) (UniProt Q16828). The description is as above. The note with it: HeLa MKP-3 transfected, phospho-Erk imaging KS statistic; at 10 µM; stronger effect = higher value; cells stimulated with TPA for 15 min.
Assay [5] concerns the target Voltage-gated potassium channel subunit beta-2 (Rattus norvegicus) (UniProt P62483). The assay can be described thus: KvBeta enzyme negative modulators, primary screen, biochemical, NADPH fluorescence (AID 622;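 active means fluorescence slope higher than the sample average by over 3 SD, cut at about -0.22 in these data, passing the limit was not always enough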;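 further: slope of raw intensity against log time taken from 70 to 1610 s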). The note with it: recombinant KvBeta, 4-cyanobenzaldehyde reduction, at 10 µM, stronger effect = higher value.
Assay [6] has the same target. Briefly: KvBeta positive modulators, primary screen, biochemical, NADPH fluorescence (AID 623;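 active means NADPH fluorescence slope more negative than the mean of all samples by about 3 SD, 99.7% confidence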;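 further: fluorescence intensity change per second fitted from 20 to 320 s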). The note with it: Recombinant KvBeta, NADPH fluorescence decrease slope, 10 min; at 10 µM; stronger effect = lower value.
Assay [7] deals with Alpha-2C adrenergic receptor (Homo sapiens) (UniProt P18825). Briefly: modulators of alpha2C/GIRK thallium flux, primary screen, cell-based, HEK293 alpha2C/GIRK1/2 (AID 624;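 active means fluorescence slope after compound addition differing from the mean of all screened samples at 99.7% confidence, in either direction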;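 further: slope of fluorescence ratio to pre-addition baseline per second over 15 to 24 s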). The note with it: thallium flux BTC fluorescence, at 10 µM, actives lie on both sides.
Sequence of Alpha-2C adrenergic receptor (Homo sapiens) (P18825 whole entry, looked up): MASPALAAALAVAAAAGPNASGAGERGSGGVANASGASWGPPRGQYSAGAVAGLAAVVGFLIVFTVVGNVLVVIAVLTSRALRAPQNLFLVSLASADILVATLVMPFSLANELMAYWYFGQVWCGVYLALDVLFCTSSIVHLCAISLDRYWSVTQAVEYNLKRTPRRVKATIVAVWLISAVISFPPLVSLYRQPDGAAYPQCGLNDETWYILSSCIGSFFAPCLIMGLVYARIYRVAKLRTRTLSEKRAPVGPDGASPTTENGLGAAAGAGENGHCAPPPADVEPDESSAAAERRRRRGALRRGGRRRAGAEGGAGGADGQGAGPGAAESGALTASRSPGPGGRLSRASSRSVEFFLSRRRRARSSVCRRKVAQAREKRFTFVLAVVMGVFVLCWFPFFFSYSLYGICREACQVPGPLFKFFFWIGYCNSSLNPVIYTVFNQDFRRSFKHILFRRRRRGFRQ
Assay [8] is described as follows: inhibitors of larval lipid processing in zebrafish, primary screen, whole organism, PED6 fluorescence, gall bladder and intestine (AID 686;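 active means a full or partial loss of lipid-probe fluorescence in the fish gall bladder, intestine or both, judged by eye; inactive means no fluorescence loss, or compound toxic to the fish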;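 further: larvae 5 to 7 days old with five fish per well; signal comes from phospholipase A2 cleavage of quenched PED6 carried via bile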). The settings on record: Zebrafish larvae PED6 lipid processing, fluorescence scoring; screened at 20 µM (by protocol). An outline of the steps: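 System: live zebrafish larvae aged 5-7 days, whole organism; measure: graded gall bladder and intestinal fluorescence inhibition per well; incubation: overnight exposure; reagent: ingested quenched lipid PED6 at 100 nM; signal: By-eye fluorescence microscopy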

The nature of assay [9]: inhibitors of Chlamydomonas gravitaxis, primary screen, whole organism, Chlamydomonas reinhardtii, WT vs cilia-less mutant, absorbance, 96-well (AID 463189).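 Further: 0% = wild type cc124 cells in DMSO and 100% = ciliumless bld1 mutant cells.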 The settings on record: OD600 absorbance, 2 days, at 10 µM, stronger effect = higher value.
[10] abbreviates: measured here: cell density z-score.
Where [11] appears, read: measured here: nuclear c-Myc green intensity z-score.
Where [12] appears, read: measured here: nuclear pErk red intensity z-score, stronger effect = higher value.

Data on seven compounds can be found in PubChem BioAssay.

Calls of active or inactive are those of the source.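 How the source made its calls, unless noted: active means inhibition at or above 50% relative to wild type and mutant plate controls; inactive means inhibition below 50%.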

Sequence of Dual specificity protein phosphatase 6 (Homo sapiens) (Q16828 whole entry, looked up): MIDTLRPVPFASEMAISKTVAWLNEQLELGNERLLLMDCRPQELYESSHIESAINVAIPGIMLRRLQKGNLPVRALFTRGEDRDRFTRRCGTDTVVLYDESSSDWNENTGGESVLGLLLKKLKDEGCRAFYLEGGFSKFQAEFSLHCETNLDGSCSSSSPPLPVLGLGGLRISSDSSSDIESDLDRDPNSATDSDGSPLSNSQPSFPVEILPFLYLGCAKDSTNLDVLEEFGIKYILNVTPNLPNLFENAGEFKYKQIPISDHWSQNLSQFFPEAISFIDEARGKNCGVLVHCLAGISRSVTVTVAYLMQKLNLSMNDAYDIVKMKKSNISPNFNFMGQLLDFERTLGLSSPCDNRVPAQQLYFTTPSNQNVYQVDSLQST
Sequence of Voltage-gated potassium channel subunit beta-2 (Rattus norvegicus) (P62483 whole entry, looked up): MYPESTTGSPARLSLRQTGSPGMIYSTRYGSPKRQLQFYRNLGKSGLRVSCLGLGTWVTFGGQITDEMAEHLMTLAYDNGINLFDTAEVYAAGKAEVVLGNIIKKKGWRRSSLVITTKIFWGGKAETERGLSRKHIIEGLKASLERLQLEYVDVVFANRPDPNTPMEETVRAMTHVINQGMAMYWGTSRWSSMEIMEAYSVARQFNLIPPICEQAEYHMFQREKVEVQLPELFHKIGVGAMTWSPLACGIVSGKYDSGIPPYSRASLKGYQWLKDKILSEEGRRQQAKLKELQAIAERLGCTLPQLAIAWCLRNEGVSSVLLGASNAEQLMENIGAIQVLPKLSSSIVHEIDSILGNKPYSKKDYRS

In the case of `Nc1ncnc2nc(SCc3ccccc3)[nH]c12`, the cell count in [1] is 352. Besides, the inhibition (usually the drop in the measured response relative to a control, in per cent) was 2.1% (inactive) in assay [1], -52.6% (inactive) in assay [2], -7.01% (inactive) in assay [4] and 8.96% (inactive) in assay [9]. Also, in assay [2], the nuclei count turned out to be 152%. In addition, the z-score in [3] (setting [10]) was -0.893; in assay [3] (setting [11]), 1.92; in [3] (setting [12]), 0.814. The fluorescence slope in assay [5] is -0.432 (inactive). In addition, in [6], the NADPH fluorescence slope is -0.00013 (inactive). In assay [7], the slope is 0.00504 (inactive). For the same compound, the result in assay [8] was inactive.

Take `N#CC1=C(C=Nc2ccccc2O)CCC1`: the cell count in assay [1] amounted to 643. In addition, the inhibition in assay [1] was -12.1% (inactive); in [2], -13.8% (inactive); in assay [4], -8.95% (inactive); in assay [9], 11.8% (inactive). For the same compound, in assay [2], the nuclei count was determined as 163%. Further, the results for the z-score in assay [3] (setting [10]), in assay [3] (setting [11]) and in [3] (setting [12]) were -1.7, -0.376 and 2.01, respectively. Moreover, in assay [5], the fluorescence slope was -0.416 (inactive). Further, in [6], the NADPH fluorescence slope was -6.1e-05 (inactive). Further, in [7], the slope was 0.00456 (inactive). The outcome in assay [8] was inactive.

On to `CC1(C)Cc2c(sc3c2C(=O)N(c2ccccc2)C2=NCCCN23)CO1`, for which the cell count in assay [1] was found to be 624. For the same compound, the inhibition in [1] is -12.4% (inactive); in assay [2] it was -154% (inactive); in assay [4] it was 18.9% (inactive); in [9] it was 41.4% (inactive). In addition, the nuclei count in assay [2] was determined as 120%. The z-score in assay [3] (setting [10]) is 1.04; in [3] (setting [11]), -0.486; in assay [3] (setting [12]), -1.32. Further, the fluorescence slope in assay [5] was -0.593 (inactive). The NADPH fluorescence slope in assay [6] was -2e-05 (inactive). The slope in assay [7] was 0.00454 (inactive). In [8], the compound was called inactive.

Consider `CNC(=O)c1cc2c(ccc3ccccc32)oc1=N`, for which, in assay [1], the cell count is 498. The inhibition is -4% (inactive) in [1], -64.4% (inactive) in [2], -0.159% (inactive) in [4] and 0.922% (inactive) in assay [9]. For the same compound, the nuclei count in assay [2] worked out at 134%. The z-score was 0.106 in assay [3] (setting [10]), 1.1 in assay [3] (setting [11]) and -0.558 in assay [3] (setting [12]). In assay [5], the fluorescence slope is -0.075 (active). The NADPH fluorescence slope in [6] is -2.6e-05 (inactive). In addition, in [7], the slope is 0.00187 (inactive). For the same compound, in assay [8], the call was inactive.

Regarding `O=c1[nH]c(=O)n(Cc2ccco2)c2c1C(C(F)(F)F)(C(F)(F)F)N=C(c1ccco1)N2`, the cell count in assay [1] turned out to be 505. For the same compound, the inhibition in [1] was -2.5% (inactive); in [2], -212% (inactive); in assay [4], 1.75% (inactive); in assay [9] it was -4.12% (inactive). For the same compound, in [2], the nuclei count came out at 132%. The z-score in assay [3] (setting [10]) is -0.683; in assay [3] (setting [11]) it was -0.978; in assay [3] (setting [12]), -0.242. Further, in [5], the fluorescence slope is -0.502 (inactive). Further, the NADPH fluorescence slope in assay [6] was -5.4e-05 (inactive). The slope in [7] was 0.00631 (inactive). Also, in assay [8], the outcome was inactive.

With `Clc1ccc(-c2nn3c(-c4cccc(Cl)c4)nnc3s2)cc1`, the cell count in [1] turned out to be 603. Further, the inhibition in assay [1] was -0.1% (inactive); in [2], -90.1% (inactive); in [4], -2.47% (inactive); in assay [9], 33% (inactive). In [2], this compound had a nuclei count of 150%. For the same compound, the z-score is -0.779 in [3] (setting [10]), 0.764 in assay [3] (setting [11]) and -0.704 in assay [3] (setting [12]). The fluorescence slope in assay [5] is -0.42 (inactive). Moreover, the NADPH fluorescence slope in [6] was -9.2e-05 (inactive). Further, the slope in [7] is 0.00631 (inactive). Also, the result in [8] was inactive.

For `CCn1cc(C(=O)NCC2CCCO2)c(=O)c2cc(F)c(N3CCN(C)CC3)cc21` (stereo unspecified), the cell count in assay [1] was found to be 570. Further, the inhibition is -6.7% (inactive) in [1], -14.6% (inactive) in assay [2], 1.75% (inactive) in [4] and 4.63% (inactive) in assay [9]. In assay [2], this compound yielded a nuclei count of 188%. Also, the z-score was -0.305 in assay [3] (setting [10]), -1.21 in [3] (setting [11]) and 2 in [3] (setting [12]). Also, the fluorescence slope in assay [5] was -0.388 (inactive). The NADPH fluorescence slope in assay [6] is -2.9e-05 (inactive). Besides, the slope in assay [7] is 0.00486 (inactive). The result in assay [8] was inactive.
